ChEMBL document CHEMBL1255484, “In vitro activity of ACH-702, a new isothiazoloquinolone, against Nocardia brasiliensis compared with econazole and the carbapenems imipenem and meropenem alone or in combination with clavulanic acid” (Antimicrob Agents Chemother, 2010)
≈ marks a conversion by molar mass, not a printed value.

What was measured:
Nocardia brasiliensis [1] = experiment: Antibacterial activity against Nocardia brasiliensis isolated from actinomycetoma patient by broth dilution method; assay type: functional
Method in brief: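 CLSI M24-A broth microdilution on 30 N. brasiliensis isolates from human actinomycetoma, including HUJEG-1, identified biochemically and by 16S rRNA gene fragment sequencing. Ground colonies were suspended to 0.5 McFarland in cation-adjusted Mueller-Hinton broth, giving 1 × 10^4 to 5 × 10^4 CFU per well, and added to serial drug dilutions. Incubation was 3 days at 35°C. MIC is the lowest concentration giving total growth inhibition; MIC50/MIC90 are reported.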

Mus musculus = experiment: Plasma concentration in mouse at 3.3 mg/kg, po; assay type: ADME, organism-based; design: dose 3.3 mg/kg, route oral; conditions: in vivo
[2] = Tmax in mouse plasma at 3.3 mg/kg, po; assay type: ADME, organism-based; design: dose 3.3 mg/kg, route oral
Nocardia brasiliensis [3] = experiment: Antibacterial activity against Nocardia brasiliensis isolated from actinomycetoma patient by broth dilution method in presence of clavulanic acid; assay type: functional
Method in brief: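 Same CLSI M24-A broth microdilution: 30 human actinomycetoma N. brasiliensis isolates, cation-adjusted Mueller-Hinton broth, inoculum 1 × 10^4 to 5 × 10^4 CFU per well, 3 days at 35°C. Clavulanic acid at 0.25 μg/ml was added with each carbapenem dilution. Drug-free growth well; E. coli ATCC 25922 and S. aureus ATCC 29213 as external controls. MIC is total growth inhibition.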

MIC50 (Nocardia brasiliensis [1]) [µg/mL] | MIC90 (Nocardia brasiliensis [1]) [µg/mL] | Cp (Mus musculus) [ng/mL] | Tmax [2] [h] | MIC50 (Nocardia brasiliensis [3]) [µg/mL] | MIC90 (Nocardia brasiliensis [3]) [µg/mL] | Compound
2 (≈ 5.24 µM) | 4 (≈ 10.5 µM) | 230 | 1 |  |  | Clc1ccc(COC(Cn2ccnc2)c2ccc(Cl)cc2Cl)cc1 (centres undefined) [ECONAZOLE]
64 (≈ 214 µM) | > 64 |  |  | 64 | > 64 | C[C@@H](O)[C@H]1C(=O)N2C(C(=O)O)=C(SCCNC=N)C[C@H]12 [IMIPENEM ANHYDROUS]
2 (≈ 5.22 µM) | 8 (≈ 20.9 µM) |  |  | 2 | 8 | C[C@@H](O)[C@H]1C(=O)N2C(C(=O)O)=C(S[C@@H]3CN[C@H](C(=O)N(C)C)C3)[C@H](C)[C@H]12 [MEROPENEM]
0.125 (≈ 0.289 µM) | 0.5 (≈ 1.16 µM) |  |  |  |  | COc1c(N2CC[C@@H](C(C)(C)N)C2)c(F)cc2c(=O)c3c(=O)[nH]sc3n(C3CC3)c12
